High-throughput results deposited in PubChem by Broad Institute.
A selection: hits, their analogues and other compounds. The true share with any hit is near 3.7%.
ERAP1 HTS inh: blocks human ERAP1 aminopeptidase activity; recombinant ERAP1, Leu-AMC fluorescence, 60 min; 340,000 tested, 0.15% active; inhibition, % at 10.7 µM; AID 652197;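 active = mean replicate inhibition of at least 30%, or all replicates individually reaching that 30% level; inactive = mean below 30% and not every replicate reaching it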;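 also: 0% = neutral control wells and 100% = L-leucinethiol positive control wells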
Target sequence (Q9NZ08 whole entry, looked up): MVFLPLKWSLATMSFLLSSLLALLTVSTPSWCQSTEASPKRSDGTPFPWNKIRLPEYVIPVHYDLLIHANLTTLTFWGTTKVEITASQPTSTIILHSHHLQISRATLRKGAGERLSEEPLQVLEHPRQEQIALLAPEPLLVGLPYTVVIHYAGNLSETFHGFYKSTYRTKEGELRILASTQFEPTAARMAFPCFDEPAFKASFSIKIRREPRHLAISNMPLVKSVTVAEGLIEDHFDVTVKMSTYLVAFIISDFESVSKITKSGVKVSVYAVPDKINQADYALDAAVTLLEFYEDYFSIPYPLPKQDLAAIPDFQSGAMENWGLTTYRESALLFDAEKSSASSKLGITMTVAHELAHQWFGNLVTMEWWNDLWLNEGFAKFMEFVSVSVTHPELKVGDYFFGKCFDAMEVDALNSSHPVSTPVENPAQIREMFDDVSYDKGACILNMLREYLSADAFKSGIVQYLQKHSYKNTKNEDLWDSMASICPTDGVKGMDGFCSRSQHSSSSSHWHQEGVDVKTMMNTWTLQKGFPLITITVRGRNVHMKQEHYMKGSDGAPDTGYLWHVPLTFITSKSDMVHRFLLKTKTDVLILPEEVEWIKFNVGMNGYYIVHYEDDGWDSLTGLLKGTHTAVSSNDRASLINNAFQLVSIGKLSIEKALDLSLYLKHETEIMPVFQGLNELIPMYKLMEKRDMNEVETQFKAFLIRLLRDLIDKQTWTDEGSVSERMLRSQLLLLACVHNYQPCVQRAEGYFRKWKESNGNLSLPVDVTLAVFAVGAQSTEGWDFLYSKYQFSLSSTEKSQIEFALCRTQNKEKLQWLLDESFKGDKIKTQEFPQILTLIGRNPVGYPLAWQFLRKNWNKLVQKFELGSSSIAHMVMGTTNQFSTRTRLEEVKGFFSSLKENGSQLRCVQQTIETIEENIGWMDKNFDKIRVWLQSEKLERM
DENV2 CPE rescue: protects cells from dengue virus 2 cytopathic effect; DENV2-infected cells, cytopathic effect rescue, plate reader; CPE inhibition, % at 9.99 µM; 350,000 tested, 1.7% active; AID 651640; in the data active = CPE inhibition above about 20%, passing the limit was not always enough; tested in BHK-21 cells;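 also: 0% = median of neutral control wells and 100% = median of positive control wells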
E-sel inducer: E-selectin induction on HUVECs; P16581; HUVEC E-selectin immunofluorescence imaging; normalized: neutral wells 0, TNF-alpha wells 100; activation, % at 7.58 µM; 260,000 tested, 0.37% active;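 active = mean E-selectin-positive cell signal at least 10% of the positive control, reached in at least 60% of replicates, without over 20% cell loss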
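Assay system: HUVEC, human umbilical vein endothelial cells / Amount: 3,000 HUVEC/well / Controls: TNF-alpha positive control, DMSO neutral control / Compound dosing: single concentration / Medium: EGM-2 over gelatin coat / Evaluation: percent E-selectin-positive cells / Signal: immunofluorescence imaging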
F508del corr: correctors of CFTR F508del function in bronchial epithelial cells; CFBE cells, YFP halide quenching; stimulated with forskolin plus potentiator P3; % fluorescence drop versus neutral controls; activity (quench increase), % at 7.58 µM; 350,000 tested, 0.36% active; AID 720511;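 active = mean added fluorescence quench of at least 8% versus neutral control, with both replicates also reaching 8%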;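 also: cells transiently co-express mutant CFTR-F508del with the halide-sensitive YFP; corrector assay measuring rescue of mutant channel to the surface after 24 h compound exposure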
FGF22 binding: shifts melting point of recombinant human FGF22. recombinant FGF22 thermal shift, SYPRO orange fluorescence; percent of sucrose octasulfate shift, DMSO zero. activity (Tm shift, normalised), % at 9.99 µM. 340,000 tested, 1.5% active. Q9HCT0. AID 651658;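 active = mean Tm shift, scaled 0 neutral to 100 positive control, at about 1.3% or above, every replicate too, limit read from the data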
Numbers without * were called inactive.

What do the screens show for `O=C1NC(=O)C(=Cc2ccc(OCC(=O)N3CCOCC3)cc2)C(=O)N1`?
ERAP1 HTS inh: 0.2; DENV2 CPE rescue: 63.7*; F508del corr: -2.5; FGF22 binding: -0.4

What do the screens show for `COC(=O)[C@@H]1[C@@H](CO)[C@@H]2Cn3c(ccc(-c4ccncc4)c3=O)[C@H]1N2CCc1ccccc1`?
ERAP1 HTS inh: 0.3; DENV2 CPE rescue: 107.3*; E-sel inducer: 0.2; FGF22 binding: 0.0

How did CC=Cc1ccc2n(c1=O)C[C@H]1[C@H](CO)[C@@H](C(=O)N(C)C)[C@@H]2N1C (mixture of isomers) do in these assays?
ERAP1 HTS inh: 3.1; DENV2 CPE rescue: 0.7; E-sel inducer: 0.1; FGF22 binding: 0.0

What do the screens show for `COc1cc(C(=O)NN=Cc2ccc(N(CCCl)CCCl)cc2)cc(OC)c1OC`?
ERAP1 HTS inh: -3.7; DENV2 CPE rescue: -7.5; E-sel inducer: 0.0; F508del corr: -3.4; FGF22 binding: 44.0*

How did c1ccc(C2CC2)c(OCC2=NCCN2)c1 do in these assays?
ERAP1 HTS inh: 0.0; DENV2 CPE rescue: 74.6*; E-sel inducer: 0.9; F508del corr: 3.5; FGF22 binding: -0.1

Results for O=C1NC2C(=CC(O)C(O)C2O)c2cc3c(c(O)c21)OCO3 (stereo unspecified) ?
ERAP1 HTS inh: 6.4; DENV2 CPE rescue: 87.6*; E-sel inducer: -0.4; F508del corr: -0.7; FGF22 binding: -0.3

What do the screens show for `Cc1ccc(OP(=O)(NC(C)c2ccccc2)Oc2ccc(C)cc2)cc1` (stereo unspecified)?
ERAP1 HTS inh: -0.2; DENV2 CPE rescue: -4.1; F508del corr: 2.1; FGF22 binding: 43.0*

What do the screens show for `COC(=O)[C@@H]1[C@@H](CO)[C@@H]2Cn3c(ccc(-c4ccccc4F)c3=O)[C@H]1N2Cc1cccnc1`?
ERAP1 HTS inh: 0.4; DENV2 CPE rescue: -6.1; E-sel inducer: 0.0; F508del corr: -0.1; FGF22 binding: -0.1

Results for CC(CN1CCOCC1)OC(=O)Cc1ccccc1 (stereo unspecified) ?
ERAP1 HTS inh: -3.6; DENV2 CPE rescue: -4.0; F508del corr: 3.0; FGF22 binding: -0.1

How did O=C(Cc1ccccc1)N1CCCCN2[C@@H](CO)[C@@H](c3ccc(C#Cc4ccccc4)cc3)[C@@H]2C1 do in these assays?
ERAP1 HTS inh: -3.1; DENV2 CPE rescue: 9.4; E-sel inducer: -0.1; F508del corr: -1.3; FGF22 binding: -0.7

What do the screens show for `Cc1ccc(NP(=O)(Oc2ccccc2)Oc2ccccc2)cc1`?
ERAP1 HTS inh: -2.4; DENV2 CPE rescue: 2.6; F508del corr: -3.5; FGF22 binding: -0.1

How did COC(=O)[C@@H]1[C@@H](CO)[C@@H]2Cn3c(cccc3=O)[C@H]1N2C(=O)C1CCC1 do in these assays?
ERAP1 HTS inh: 0.4; DENV2 CPE rescue: 2.3; F508del corr: 2.5; FGF22 binding: -0.1

How did N#Cc1ccc(-c2ccc([C@H]3[C@H]4CN(C(=O)Cc5ccccc5)CCCCN4[C@H]3CO)cc2)cc1 do in these assays?
ERAP1 HTS inh: -0.7; DENV2 CPE rescue: -8.8; E-sel inducer: -0.2; F508del corr: 1.2; FGF22 binding: 0.4

Results for CC(C)N=C(NC(C)C)N1CC1 ?
ERAP1 HTS inh: -2.3; DENV2 CPE rescue: -5.6; E-sel inducer: 0.1; F508del corr: -0.1; FGF22 binding: 42.9*

What do the screens show for `CC(C)(C)n1cc(C(=O)c2ccccc2)cc1-c1ccccc1`?
ERAP1 HTS inh: 1.1; DENV2 CPE rescue: 35.6*; E-sel inducer: 0.0; F508del corr: -0.5; FGF22 binding: -0.1

How did CCCCn1c(=O)c(C=Nc2cc([N+](=O)[O-])ccc2OC)c(O)n(CCCCl)c1=O do in these assays?
ERAP1 HTS inh: -1.9; DENV2 CPE rescue: 2.6; E-sel inducer: -0.1; F508del corr: 1.8; FGF22 binding: 43.0*

Results for CN(CCOc1ccc(C=C2C(=O)NC(=O)NC2=O)cc1)c1ccccn1 ?
ERAP1 HTS inh: -1.0; DENV2 CPE rescue: 8.3; F508del corr: 1.5; FGF22 binding: 0.1

What do the screens show for `CN1OC[C@@H]2CN[C@H](c3ccc(Br)cc3)C[C@@H]21`?
DENV2 CPE rescue: 25.7*; E-sel inducer: -1.6; F508del corr: 0.9; FGF22 binding: 0.3

Results for CC(CN1CCOCC1)C(C#N)(c1ccccc1)c1ccccc1 (stereo unspecified) ?
ERAP1 HTS inh: 1.4; DENV2 CPE rescue: 11.6; E-sel inducer: -0.3; F508del corr: -2.1; FGF22 binding: 43.0*
